Laboratory results from ChEMBL document CHEMBL2203263, “Discovery of a 4-Azetidinyl-1-thiazoyl-cyclohexane CCR2 Antagonist as a Development Candidate” (ACS Med Chem Lett, 2012).

How the values were obtained:
Cavia porcellus [1] = test: Cardiotoxicity in anesthetized-Hartley guinea pig assessed as prolongation of corrected QT interval up to cumulative dose of 10 mg/kg, iv by electrocardiographic analysis; assay type: toxicity, organism-based; set-up: dose 10 mg/kg, route intravenous; settings: in vivo
Procedure, shortened: (§1)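 Anesthetized guinea pigs received cumulative i.v. doses of 0.1, 0.3, 1, 3 and 10 mg/kg, each as a 5 min infusion at 0, 20, 40, 60 and 80 min. QTc was recorded at each time point as percent change from each animal's baseline. Mean ± SEM, n = 3.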

Cavia porcellus [2] = test: Cardiotoxicity in anesthetized Hartley guinea pig assessed as prolongation of corrected QT interval up to cumulative dose of 10 mg/kg, iv by electrocardiographic analysis; assay type: toxicity, organism-based; set-up: dose 10 mg/kg, route intravenous; settings: in vivo; procedure, shortened: as §1
[3] = Plasma concentration in Hartley guinea pig up to cumulative dose of 10 mg/kg, iv by LC-MS-MS analysis; assay type: ADME, organism-based, Cavia porcellus; set-up: dose 10 mg/kg, route intravenous; settings: in vivo
Procedure, shortened: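 Plasma drug level was taken from the anesthetized guinea pig QTc study. Dosing was cumulative i.v. (0.1, 0.3, 1, 3, 10 mg/kg), each dose a 5 min infusion at 20 min intervals, up to 10 mg/kg.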

hERG (KCNH2) = hERG (KCNH2) (Homo sapiens, UniProt Q12809); test: Inhibition of human ERG expressed in HEK-293 cells assessed as K+-selective outward current at 3 uM at -80 mV holding potential after 5 mins by voltage patch-clamp method; assay type: cell-based, HEK293; settings: HEK-293 cells expressing human ERG
[4] = target: Voltage-gated inwardly rectifying potassium channel KCNH2 (Homo sapiens, UniProt Q12809); test: Displacement of [3H]-astemizole from human ERG expressed in HEK293 cells after 1 hr by scintillation counting analysis; assay type: cell-based
Cavia porcellus [5] = test: Cardiotoxicity in iv dosed anesthetized-Hartley guinea pig assessed as prolongation of corrected QT interval by electrocardiographic analysis; assay type: toxicity, organism-based; settings: in vivo; procedure, shortened: as §1

Chain of Voltage-gated inwardly rectifying potassium channel KCNH2 (Q12809 whole entry): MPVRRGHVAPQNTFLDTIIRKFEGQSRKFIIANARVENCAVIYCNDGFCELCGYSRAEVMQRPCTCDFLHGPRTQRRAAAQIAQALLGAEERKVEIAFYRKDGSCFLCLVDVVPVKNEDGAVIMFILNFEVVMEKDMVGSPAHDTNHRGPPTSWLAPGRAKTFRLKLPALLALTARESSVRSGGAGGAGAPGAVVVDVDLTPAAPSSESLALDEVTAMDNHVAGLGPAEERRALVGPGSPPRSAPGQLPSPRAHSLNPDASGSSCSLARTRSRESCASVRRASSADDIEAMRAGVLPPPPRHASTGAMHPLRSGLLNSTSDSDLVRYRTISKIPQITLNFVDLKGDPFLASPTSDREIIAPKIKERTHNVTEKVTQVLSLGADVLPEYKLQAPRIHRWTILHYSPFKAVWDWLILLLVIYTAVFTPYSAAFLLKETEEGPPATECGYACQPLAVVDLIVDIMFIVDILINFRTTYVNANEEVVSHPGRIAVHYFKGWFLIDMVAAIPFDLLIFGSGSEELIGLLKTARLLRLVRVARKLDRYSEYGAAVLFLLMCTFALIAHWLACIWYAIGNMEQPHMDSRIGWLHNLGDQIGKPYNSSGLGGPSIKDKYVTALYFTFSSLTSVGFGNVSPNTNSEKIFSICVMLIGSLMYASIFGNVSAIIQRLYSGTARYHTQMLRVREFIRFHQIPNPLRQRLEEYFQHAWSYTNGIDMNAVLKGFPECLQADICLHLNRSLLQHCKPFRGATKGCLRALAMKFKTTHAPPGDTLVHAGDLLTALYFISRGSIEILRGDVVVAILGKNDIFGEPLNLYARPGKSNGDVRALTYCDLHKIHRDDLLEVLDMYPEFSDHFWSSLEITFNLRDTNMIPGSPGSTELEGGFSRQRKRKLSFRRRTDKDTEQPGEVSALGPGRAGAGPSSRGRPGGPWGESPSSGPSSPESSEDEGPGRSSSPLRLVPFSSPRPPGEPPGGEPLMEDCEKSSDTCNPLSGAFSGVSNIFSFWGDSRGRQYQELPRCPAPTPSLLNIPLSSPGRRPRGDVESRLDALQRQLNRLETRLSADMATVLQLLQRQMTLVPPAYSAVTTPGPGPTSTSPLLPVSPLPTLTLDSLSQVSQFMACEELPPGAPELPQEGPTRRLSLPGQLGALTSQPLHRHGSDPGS
Chain of hERG (KCNH2) (Q12809 whole entry): as above

Row | concentration [3] [µM] | Structure (SMILES) | Activity (Cavia porcellus [1]) [%] | Activity (Cavia porcellus [2]) | inhibition at 5 min, 3 µM (hERG (KCNH2)) [%] | IC50 [4] [µM] | Activity (Cavia porcellus [5])
1 | – | Cc1cnc([C@]2(O)CC[C@H](N3CC(NC(=O)CNC(=O)c4cccc(C(F)(F)F)c4)C3)CC2)s1 | 15 | – | – | – | –
2 | 3 | CC(C)Oc1ncc([C@]2(O)CC[C@H](N3CC(NC(=O)CNC(=O)c4cccc(C(F)(F)F)c4)C3)CC2)s1 | – | Non-toxic | 49 | 28 | –
3 | – | Cc1ccc([C@]2(O)CC[C@H](N3CC(NC(=O)CNC(=O)c4cccc(C(F)(F)F)c4)C3)CC2)cn1 | 13 | – | – | – | Dose-dependent effect
4 | 10 | CC(C)c1ncc([C@]2(O)CC[C@H](N3CC(NC(=O)CNC(=O)c4cccc(C(F)(F)F)c4)C3)CC2)s1 | – | Non-toxic | 35 | > 50 | –
